From PubChem
This is a sample that favours compounds with a hit; in the whole collection about 2.5% have one here.
PglD inh – inhibitors of Campylobacter jejuni PglD acetyltransferase; AID 602405; inhibition, % at 12.5 µM; hit rate 0.098% among 360,000; purified PglD enzyme, DTNB colorimetric CoA detection; in the data active = inhibition above about 16%, passing the limit was not always enough; inconclusive = no clear call, values can overlap the other calls
ERAP1 inh – blocks human ERAP1 aminopeptidase activity. AID 652197. inhibition, % at 10.7 µM. recombinant ERAP1, Leu-AMC fluorescence, 60 min. hit rate 0.15% among 340,000. Q9NZ08;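 active = mean replicate inhibition of at least 30%, or all replicates individually reaching that 30% level; inactive = mean below 30% and not every replicate reaching it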;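 note: 0% = neutral control wells and 100% = L-leucinethiol positive control wells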
E-selectin induc – induces E-selectin expression in human endothelial cells | HUVEC E-selectin immunofluorescence imaging; normalized: neutral wells 0, TNF-alpha wells 100 | hit rate 0.37% among 260,000 | activation, % at 7.58 µM;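 active = mean E-selectin-positive cell signal at least 10% of the positive control, reached in at least 60% of replicates, without over 20% cell loss; inconclusive = no rule given, readout overlaps actives, possibly toxicity-flagged; inactive = the rest, including those meeting only one limit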
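assay system = HUVEC, human umbilical vein endothelial cells | input = 3,000 HUVEC seeded per well | medium = EGM-2 growth medium on 0.1% gelatin-coated wells | dosing = one compound dose added by pin transfer | signal = immunofluorescence imaging | read-out basis = % PE-positive cells | control set = TNF-alpha, DMSO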
DENV2 CPE rescue – protects cells from dengue virus 2 cytopathic effect | AID 651640 | hit rate 1.7% among 350,000 | CPE inhibition, % at 9.99 µM | DENV2-infected cells, cytopathic effect rescue, plate reader; in the data active = CPE inhibition above about 20%, passing the limit was not always enough; inconclusive = no clear call, values can overlap the other calls; tested in BHK-21 cells;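 note: 0% = median of neutral control wells and 100% = median of positive control wells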
SIRT5 inh – blocks human SIRT5 desuccinylation of peptide | inhibition, % at 15 µM | Purified SirT5, succinyl-peptide AMC, trypsin-coupled fluorescence | Q9NXA8 | AID 652115 | hit rate 1.1% among 330,000; in the data active = inhibition above about 15%; inconclusive = no clear call, values can overlap the other calls
Active calls of the source: *; ? = inconclusive; . = no result shown.

SMILES	PglD inh	ERAP1 inh	E-selectin induc	DENV2 CPE rescue	SIRT5 inh
CCCCNC(=O)CNC(=S)N(CCCN1CCOCC1)Cc1cccs1	2	-1	.	44*	-3
O=C(NCCN=C1NS(=O)(=O)c2ccccc21)c1ccco1	1	-2	.	.	20*
CN(C)C(=O)c1ccc(-c2ccc3c(c2)[C@H]2[C@H](CCN2C(=O)C2CCOCC2)[C@@H](CO)N3C)cc1	1	.	0	.	17*
C[C@@H]1CN([C@H](C)CO)C(=O)c2cc(NS(=O)(=O)c3ccc(Cl)cc3)ccc2O[C@@H]1CN(C)S(=O)(=O)c1ccc(F)cc1	1	3	1	7	2
CC(=O)N(C)C[C@@H]1Oc2ncc(-c3ccccc3C)cc2C(=O)N([C@H](C)CO)C[C@H]1C	-7	-4	0	?	32*
C[C@H](NC(=O)c1nc[nH]c1C(=O)N[C@@H](Cc1ccccc1)C(=O)OCc1ccccc1)c1ccccc1	-2	1	0	-9	.
COc1ccc(S(=O)(=O)Nc2ccc3c(c2)CC(=O)N([C@H](C)CO)C[C@H](C)[C@H](CN(C)C)O3)cc1	2	2	.	4	-1
COc1ccc2c3c([nH]c2c1)[C@H](CO)N(Cc1cc(F)ccc1F)CC31CN(C(=O)CN(C)C)C1	.	-3	0	26*	-1
O=C(CSc1cn[nH]n1)Nc1cccc(C(=O)O)c1	0	32*	.	2	0
CCCCCCCCCCCCCCCC[n+]1cccc(C(=O)N(CC)CC)c1	-3	68*	2	5	-4
Cc1noc(C)c1S(=O)(=O)Nc1ccc2c(c1)C(=O)N([C@@H](C)CO)C[C@@H](C)[C@@H](CN(C)Cc1ccc3c(c1)OCO3)O2	2	2	33*	32*	2
C[C@H]1CN([C@@H](C)CO)S(=O)(=O)c2ccc(C#Cc3ccncc3)cc2O[C@@H]1CN(C)S(=O)(=O)c1ccc(F)cc1	1	1	.	-9	-2
CN(C1CCCC1)C1CCN(C(=O)CNC(=O)/C=C/c2ccc(F)cc2)CC1	3	-1	0	-9	-2
CCC(C)N(C(=O)Cn1c(Cl)nc2c1c(=O)n(C)c(=O)n2C)C1CCS(=O)(=O)C1 (stereo unspecified)	2	-1	0	-1	3
CCCCSc1nc2c(cnn2-c2ccc(C)c(C)c2)c(=O)[nH]1	.	4	1	50*	2
O=C(O)c1cc(Cl)ccc1-c1ccc(/C=C/c2cc(C(F)(F)F)[nH]c(=O)n2)o1	.	7	.	-3	20*
CCOc1ccc(CCNC(=O)CN2C(=O)NC3(CCCCCC3)C2=O)cc1OCC	2	7	.	0	-3
C[C@@H]1CN([C@@H](C)CO)S(=O)(=O)c2ccc(C#Cc3ccccc3)cc2O[C@H]1CN(C)C(=O)C1CC1	-4	3	0	-8	20*
COc1ccc(S(=O)(=O)N(C)C[C@@H]2OCCCC[C@@H](C)Oc3ccc(NS(=O)(=O)c4ccc(Cl)cc4)cc3C(=O)N([C@@H](C)CO)C[C@H]2C)cc1	.	2	0	-4	17*
COC(=O)N/N=C/c1cc(C)n(-c2cccc3ccccc23)c1C	-2	.	.	.	.
CC(=O)Nc1c(Cl)cc2c(c1Cl)Cc1cc(C#N)ccc1-2	.	-2	0	12	.
CCC(=O)N1C(C(=O)O)CSC1c1ccc(OC)cc1 (stereo unspecified)	-7	-1	8	2	-2
C[C@@H]1CCCCO[C@H](CN(C)CC2CC2)[C@H](C)CN([C@H](C)CO)C(=O)c2cc(NS(=O)(=O)c3ccc(F)cc3)ccc2O1	.	0	1	29*	1
Cc1ccc(OCCNC(=O)C2CCCCC2)cc1	.	-2	.	.	19*
CCCCOCCCNC(=O)N[C@H](C(=O)O)C(C)CC (stereo partly specified)	7	-1	2	2	-1
CCCOP(=O)(c1ccc(N(C)C)cc1)C(Nc1ccccc1)c1ccc(N(C)C)cc1 (stereo unspecified)	6	2	1	11	29*
COc1ccc(/C(N)=N/OC(=O)c2ccco2)cc1OC	.	1	.	-7	0
COc1ccccc1P(=O)(Cc1ccccc1[N+](=O)[O-])c1ccccc1 (stereo unspecified)	.	-2	59*	4	3
C[C@@H]1CN([C@H](C)CO)S(=O)(=O)c2ccc(-c3ccc(F)cc3)cc2O[C@H]1CN(C)C(=O)Nc1ccccc1F	-1	-1	0	-8	-3
